For data set [1], the target named is T1, Tyrosine-protein kinase receptor TYRO3 (Homo sapiens) (UniProt Q06418).
T1 sequence (whole entry): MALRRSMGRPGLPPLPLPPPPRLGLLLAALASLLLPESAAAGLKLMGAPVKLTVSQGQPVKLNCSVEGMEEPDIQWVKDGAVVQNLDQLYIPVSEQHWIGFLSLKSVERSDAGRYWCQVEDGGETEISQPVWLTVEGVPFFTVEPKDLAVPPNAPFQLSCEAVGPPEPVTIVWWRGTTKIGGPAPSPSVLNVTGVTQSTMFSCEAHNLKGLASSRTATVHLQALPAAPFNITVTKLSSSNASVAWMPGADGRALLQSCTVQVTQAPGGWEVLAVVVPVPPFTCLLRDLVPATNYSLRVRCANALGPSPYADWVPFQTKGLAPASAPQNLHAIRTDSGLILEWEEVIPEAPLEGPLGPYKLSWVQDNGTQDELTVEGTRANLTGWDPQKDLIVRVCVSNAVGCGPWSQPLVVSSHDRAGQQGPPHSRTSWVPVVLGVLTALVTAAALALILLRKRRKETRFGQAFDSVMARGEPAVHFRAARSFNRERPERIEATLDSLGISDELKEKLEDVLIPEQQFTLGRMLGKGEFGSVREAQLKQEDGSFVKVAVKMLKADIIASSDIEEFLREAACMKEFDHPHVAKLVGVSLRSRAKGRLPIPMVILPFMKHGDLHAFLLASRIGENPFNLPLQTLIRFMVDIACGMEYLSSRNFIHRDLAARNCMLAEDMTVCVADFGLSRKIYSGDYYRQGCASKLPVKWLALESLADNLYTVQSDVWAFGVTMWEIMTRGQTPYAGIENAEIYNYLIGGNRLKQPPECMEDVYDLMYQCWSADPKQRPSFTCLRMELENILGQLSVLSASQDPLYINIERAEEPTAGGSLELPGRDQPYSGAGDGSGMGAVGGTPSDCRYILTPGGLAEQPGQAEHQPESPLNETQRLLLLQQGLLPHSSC
As to the kind of experiment: Inhibition of TYRO3 (unknown origin) at 200 nM relative to control.

Data set [2] has as its target T2, Tyrosine-protein kinase Mer (Homo sapiens) (UniProt Q12866).
T2 sequence (whole entry): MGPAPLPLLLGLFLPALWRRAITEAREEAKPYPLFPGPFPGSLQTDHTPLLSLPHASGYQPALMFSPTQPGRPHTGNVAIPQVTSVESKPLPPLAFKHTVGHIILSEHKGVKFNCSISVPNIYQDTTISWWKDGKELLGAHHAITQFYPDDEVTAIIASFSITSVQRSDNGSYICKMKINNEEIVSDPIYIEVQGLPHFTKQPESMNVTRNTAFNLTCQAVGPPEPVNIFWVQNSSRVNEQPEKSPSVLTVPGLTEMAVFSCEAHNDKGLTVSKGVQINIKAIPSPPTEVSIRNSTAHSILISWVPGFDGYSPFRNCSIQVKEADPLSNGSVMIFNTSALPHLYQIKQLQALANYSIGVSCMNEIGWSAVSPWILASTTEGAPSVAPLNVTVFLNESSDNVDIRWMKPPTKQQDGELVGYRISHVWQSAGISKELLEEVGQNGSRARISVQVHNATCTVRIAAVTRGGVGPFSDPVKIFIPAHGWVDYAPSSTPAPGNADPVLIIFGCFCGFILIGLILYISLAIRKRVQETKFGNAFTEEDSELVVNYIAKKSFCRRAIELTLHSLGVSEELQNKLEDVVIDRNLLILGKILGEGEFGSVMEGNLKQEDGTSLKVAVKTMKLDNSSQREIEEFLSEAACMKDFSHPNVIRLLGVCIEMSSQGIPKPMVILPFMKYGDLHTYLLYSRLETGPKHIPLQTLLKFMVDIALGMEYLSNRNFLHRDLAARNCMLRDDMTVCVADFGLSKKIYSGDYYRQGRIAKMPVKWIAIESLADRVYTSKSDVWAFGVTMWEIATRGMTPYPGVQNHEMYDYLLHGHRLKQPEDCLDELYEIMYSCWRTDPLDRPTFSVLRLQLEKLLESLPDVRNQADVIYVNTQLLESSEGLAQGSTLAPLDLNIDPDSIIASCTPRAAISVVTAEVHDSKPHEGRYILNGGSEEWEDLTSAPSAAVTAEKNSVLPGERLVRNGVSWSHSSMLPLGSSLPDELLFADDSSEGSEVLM
The data set is described as follows: Inhibition of MER (unknown origin) at 200 nM relative to control.

For data set [3], the system named is KB. As to the kind of experiment: Growth inhibition of human KB cells at 10 uM after 72 hrs by […] relative to control. As to conditions: read-out: GI. It counts as functional. An outline of the steps: (§1)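 KB and Vero cells were grown in D-MEM with 10% FCS and antibiotics under 5% CO2, plated, then dosed 24 h later at 10^-5 M from DMSO (controls 1% DMSO). After 72 h, MTS was added for 3 h at 37 °C and A490 read. Inhibition = (1 − OD treated/OD control) × 100, in triplicate.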

Data set [4] concerns PC-3. As to the kind of experiment: Growth inhibition of human PC3 cells at 10 uM after 72 hrs by […] assay relative to control. To be noted: PC-3, 72 h, read-out: GI. It counts as functional. An outline of the steps: (§2)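 HT29, MCF7 and PC-3 cells were grown in RPMI, plated, and treated 24 h later with compound in DMSO at 10^-5 M (DMSO controls, 1% final). After 72 h exposure, MTS reagent was added for 3 h at 37 °C and absorbance read at 490 nm. Proliferation inhibition = [1 − OD treated/OD control] × 100, triplicate experiments.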

In data set [5] the test system is MCF7. The data set is described as follows: Growth inhibition of human MCF7 cells at 10 uM after 72 hrs by […] assay relative to control. Format: functional. To be noted: MCF7, 72 h, read-out: GI. An outline of the steps: as §2
(In general: Tetrazolium assays rely on reduction of a dye to a coloured formazan, in cell work by metabolically active cells.)

Data set [6] is described as follows: Growth inhibition of African green monkey Vero cells at 10 uM after 72 hrs by […] assay relative to control. Format: cell-based. As to conditions: chlorocebus sabaeus, read-out: GI. An outline of the steps:
as §1

Data set [7] addresses T3, Tyrosine-protein kinase receptor TYRO3 (Homo sapiens, UniProt Q06418).
T3 sequence (Q06418 whole entry): T1 sequence (whole entry)
As to the kind of experiment: Binding affinity to TYRO3 (unknown origin) after 1 hr.

Data set [8] concerns the target Hepatocyte growth factor receptor (Homo sapiens, UniProt P08581). As to the kind of experiment: Binding affinity to MET (unknown origin) after 1 hr.
The test system of data set [9] is HT-29. As to the kind of experiment: Growth inhibition of human HT-29 cells at 10 uM after 72 hrs by […] assay relative to control. It counts as functional. To be noted: HT-29, 72 h, read-out: GI. An outline of the steps:
as §2

The target of data set [10] is T4, Tyrosine-protein kinase ABL1 (Homo sapiens, UniProt P00519). As to the kind of experiment: Binding affinity to phosphorylated ABL1 (unknown origin) after 1 hr.
T4 sequence (P00519 whole entry): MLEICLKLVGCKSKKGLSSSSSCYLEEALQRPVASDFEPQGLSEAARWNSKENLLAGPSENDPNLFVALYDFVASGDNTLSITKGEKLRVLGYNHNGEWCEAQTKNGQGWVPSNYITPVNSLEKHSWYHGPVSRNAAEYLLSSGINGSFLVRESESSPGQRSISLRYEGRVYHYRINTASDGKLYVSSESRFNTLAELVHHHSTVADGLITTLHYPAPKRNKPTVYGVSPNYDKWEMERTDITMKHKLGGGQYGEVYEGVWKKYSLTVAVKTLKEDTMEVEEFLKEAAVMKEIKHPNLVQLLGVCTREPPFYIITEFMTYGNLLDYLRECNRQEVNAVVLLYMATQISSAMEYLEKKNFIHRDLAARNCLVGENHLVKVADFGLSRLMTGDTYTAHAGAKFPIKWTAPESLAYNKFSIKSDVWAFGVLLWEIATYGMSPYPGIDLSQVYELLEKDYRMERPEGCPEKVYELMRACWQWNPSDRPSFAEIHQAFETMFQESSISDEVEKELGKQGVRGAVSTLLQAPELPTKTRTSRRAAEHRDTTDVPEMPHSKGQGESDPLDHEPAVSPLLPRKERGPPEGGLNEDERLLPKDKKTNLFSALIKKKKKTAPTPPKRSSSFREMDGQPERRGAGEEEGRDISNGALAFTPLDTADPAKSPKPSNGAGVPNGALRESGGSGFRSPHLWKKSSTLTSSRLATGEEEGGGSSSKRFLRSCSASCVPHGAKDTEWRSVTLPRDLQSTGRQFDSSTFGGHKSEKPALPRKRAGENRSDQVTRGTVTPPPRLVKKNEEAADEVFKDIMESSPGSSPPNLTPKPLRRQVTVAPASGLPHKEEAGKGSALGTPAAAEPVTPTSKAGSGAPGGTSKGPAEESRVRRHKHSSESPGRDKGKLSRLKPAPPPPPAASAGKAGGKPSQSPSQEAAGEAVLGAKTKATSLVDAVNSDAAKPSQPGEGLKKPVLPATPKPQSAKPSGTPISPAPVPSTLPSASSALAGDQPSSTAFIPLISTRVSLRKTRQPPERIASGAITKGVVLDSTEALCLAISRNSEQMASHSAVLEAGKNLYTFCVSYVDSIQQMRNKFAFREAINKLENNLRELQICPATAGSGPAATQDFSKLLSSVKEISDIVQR
The target in data set [11] is T4, Tyrosine-protein kinase ABL1. As to the kind of experiment: Binding affinity to non phosphorylated ABL1 (unknown origin) after 1 hr.

SMILES strings stand for the structures.

Chain of Hepatocyte growth factor receptor (P08581 whole entry): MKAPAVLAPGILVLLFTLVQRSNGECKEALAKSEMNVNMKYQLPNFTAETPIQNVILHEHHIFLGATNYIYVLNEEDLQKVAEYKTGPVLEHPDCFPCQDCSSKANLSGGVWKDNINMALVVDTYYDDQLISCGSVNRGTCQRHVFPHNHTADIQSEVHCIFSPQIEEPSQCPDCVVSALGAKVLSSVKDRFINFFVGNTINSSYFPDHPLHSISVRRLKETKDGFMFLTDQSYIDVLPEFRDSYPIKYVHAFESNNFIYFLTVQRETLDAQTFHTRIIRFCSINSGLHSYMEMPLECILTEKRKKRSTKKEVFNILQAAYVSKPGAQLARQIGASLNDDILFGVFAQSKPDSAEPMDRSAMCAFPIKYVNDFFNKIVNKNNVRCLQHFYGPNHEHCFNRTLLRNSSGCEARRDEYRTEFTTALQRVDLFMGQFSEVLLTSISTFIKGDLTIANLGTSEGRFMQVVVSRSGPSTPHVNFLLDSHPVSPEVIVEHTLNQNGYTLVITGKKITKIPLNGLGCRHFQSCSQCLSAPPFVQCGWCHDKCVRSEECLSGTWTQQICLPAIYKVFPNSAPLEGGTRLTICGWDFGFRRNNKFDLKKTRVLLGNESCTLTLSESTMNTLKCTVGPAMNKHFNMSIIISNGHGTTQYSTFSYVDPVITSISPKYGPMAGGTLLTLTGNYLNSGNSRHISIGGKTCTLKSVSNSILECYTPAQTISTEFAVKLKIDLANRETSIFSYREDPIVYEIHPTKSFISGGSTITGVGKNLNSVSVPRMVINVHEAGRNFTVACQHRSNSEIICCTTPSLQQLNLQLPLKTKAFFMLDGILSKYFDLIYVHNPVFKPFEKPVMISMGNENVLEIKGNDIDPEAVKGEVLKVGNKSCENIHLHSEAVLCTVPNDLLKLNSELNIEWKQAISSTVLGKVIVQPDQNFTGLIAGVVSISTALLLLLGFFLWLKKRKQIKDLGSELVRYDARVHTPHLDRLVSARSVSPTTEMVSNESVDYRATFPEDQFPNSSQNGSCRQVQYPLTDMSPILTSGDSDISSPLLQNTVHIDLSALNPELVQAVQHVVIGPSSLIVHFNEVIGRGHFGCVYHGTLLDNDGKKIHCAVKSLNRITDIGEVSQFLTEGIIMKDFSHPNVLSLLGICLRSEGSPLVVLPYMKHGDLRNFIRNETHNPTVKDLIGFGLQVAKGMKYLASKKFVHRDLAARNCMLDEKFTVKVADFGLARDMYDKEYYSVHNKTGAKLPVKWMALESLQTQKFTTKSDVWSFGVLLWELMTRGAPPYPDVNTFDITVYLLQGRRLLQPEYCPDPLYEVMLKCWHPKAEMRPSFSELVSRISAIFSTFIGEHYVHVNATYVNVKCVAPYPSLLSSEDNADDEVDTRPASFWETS

In the case of `CC(C)[S+]([O-])c1ccccc1Nc1nc(Nc2ccc(CN3CCN(C)CC3)cc2)ncc1Cl` (stereo not drawn), the inhibition in [1] is > 50%; in [2], > 90%.
Usually Kd stands for the concentration at which binding is half-saturated. Regarding `O=C(Nc1ccc(Oc2ncnc3nc[nH]c23)c(F)c1)c1cccn(-c2ccc(C(F)(F)F)cc2)c1=O`, the inhibition of growth at 10 µM in data set [3], in [4], in data set [5] and in [9] was < 10% each time. The inhibition at 72 h, 10 µM in [6] is < 10%. Besides, the Kd in data set [7] amounted to 2900 nM; in data set [8], 150 nM.
Turning to `O=C(Nc1ccc(Oc2ncnc3[nH]cnc23)c(F)c1)c1cccn(-c2cccc(F)c2)c1=O`, the inhibition of growth at 10 µM in data set [3], in [4], in data set [5] and in data set [9] was < 10% throughout. The Kd came out at 3300 nM in data set [10], 900 nM in [7], 440 nM in [8] and 320 nM in data set [11]. Besides, in data set [6], the inhibition at 72 h, 10 µM was < 10%.
For the compound `O=C(Nc1ccc(Nc2ncnc3[nH]cnc23)c(F)c1)c1cccnc1F`, the inhibition of growth at 10 µM in data set [3], in data set [4], in data set [5] and in data set [9] was < 10% throughout. Further, the inhibition at 72 h, 10 µM in data set [6] was < 10%.
As for `O=C(Nc1ccc(Nc2ncnc3[nH]cnc23)c(F)c1)c1cccn(-c2cccc(F)c2)c1=O`, the inhibition of growth at 10 µM in data set [3], in data set [4], in data set [5] and in data set [9] was < 10% throughout. Moreover, the inhibition at 72 h, 10 µM in [6] is < 10%.
Consider `COc1ncccc1C(=O)Nc1cccc(-c2ncnc3[nH]cnc23)c1`, for which the inhibition of growth at 10 µM in [3], in data set [4], in data set [5] and in data set [9] was < 10% each time. For the same compound, the inhibition at 72 h, 10 µM in data set [6] is < 10%.
As for `O=C(Nc1cccc(-c2nc3c(Nc4ccc(F)cc4)ncnc3[nH]2)c1)c1ccccc1F`, the inhibition of growth at 10 µM in data set [3], in data set [4], in data set [5] and in [9] was < 10% in each case. Further, in data set [6], the inhibition at 72 h, 10 µM was < 10%.
Turning to `COc1ccccc1C(=O)Nc1cccc(-c2nc3c(Nc4ccccc4)ncnc3[nH]2)c1`, the inhibition of growth at 10 µM in data set [3], in data set [4], in data set [5] and in data set [9] was < 10% each time. The inhibition at 72 h, 10 µM in data set [6] was < 10%.
For `O=C(Nc1ccc(Nc2ncnc3[nH]cnc23)cc1)c1cccnc1F`, the inhibition of growth at 10 µM in data set [3], in data set [4], in [5] and in data set [9] was < 10% each time. In addition, the inhibition at 72 h, 10 µM in data set [6] is < 10%.
In the case of `Cc1cc(C(=O)Nc2cccc(-c3ncnc4[nH]cnc34)c2)ccc1Br`, the inhibition of growth at 10 µM in data set [3], in [4], in data set [5] and in data set [9] was < 10% in each case. Moreover, in data set [6], the inhibition at 72 h, 10 µM was < 10%.
Regarding `O=C(Nc1cccc(-c2ncnc3[nH]cnc23)c1)c1ccccc1F`, the inhibition of growth at 10 µM in data set [3], in [4], in data set [5] and in data set [9] was < 10% in each case. The inhibition at 72 h, 10 µM in data set [6] was < 10%.
Regarding `COc1ccccc1C(=O)Nc1cccc(-c2ncnc3[nH]cnc23)c1`, the inhibition of growth at 10 µM in [3], in data set [4], in data set [5] and in data set [9] was < 10% each time. Also, in [6], the inhibition at 72 h, 10 µM is < 10%.
For `O=C(Nc1ccc(Nc2ncnc3[nH]cnc23)c(F)c1)c1cccn(-c2ccc(F)cc2)c1=O`, the inhibition of growth at 10 µM in data set [3], in data set [4], in [5] and in data set [9] was < 10% throughout. For the same compound, the inhibition at 72 h, 10 µM in [6] is < 10%.
Turning to `O=C(Nc1cccc(-c2ncnc3[nH]cnc23)c1)c1cccn(-c2cccc(F)c2)c1=O`, the inhibition of growth at 10 µM in [3], in data set [4], in data set [5] and in data set [9] was < 10% each time. In addition, the inhibition at 72 h, 10 µM in data set [6] was < 10%.

The record behind these values is ChEMBL document CHEMBL2346606, “Inhibitors of the TAM subfamily of tyrosine kinases: synthesis and biological evaluation” (Eur J Med Chem, 2013).
